Among the data in ChEMBL document CHEMBL4359913, “Identification and characterization of benzo[d]oxazol-2(3H)-one derivatives as the first potent and selective small-molecule inhibitors of chromodomain protein CDYL” (Eur J Med Chem, 2019) are Kd values, retold here.

The structures appear in SMILES notation. Some results are limits rather than exact numbers.

The target in assay [1] is T1, Chromodomain Y-like protein (Homo sapiens, UniProt Q9Y232).
T1 sequence (Q9Y232 whole entry): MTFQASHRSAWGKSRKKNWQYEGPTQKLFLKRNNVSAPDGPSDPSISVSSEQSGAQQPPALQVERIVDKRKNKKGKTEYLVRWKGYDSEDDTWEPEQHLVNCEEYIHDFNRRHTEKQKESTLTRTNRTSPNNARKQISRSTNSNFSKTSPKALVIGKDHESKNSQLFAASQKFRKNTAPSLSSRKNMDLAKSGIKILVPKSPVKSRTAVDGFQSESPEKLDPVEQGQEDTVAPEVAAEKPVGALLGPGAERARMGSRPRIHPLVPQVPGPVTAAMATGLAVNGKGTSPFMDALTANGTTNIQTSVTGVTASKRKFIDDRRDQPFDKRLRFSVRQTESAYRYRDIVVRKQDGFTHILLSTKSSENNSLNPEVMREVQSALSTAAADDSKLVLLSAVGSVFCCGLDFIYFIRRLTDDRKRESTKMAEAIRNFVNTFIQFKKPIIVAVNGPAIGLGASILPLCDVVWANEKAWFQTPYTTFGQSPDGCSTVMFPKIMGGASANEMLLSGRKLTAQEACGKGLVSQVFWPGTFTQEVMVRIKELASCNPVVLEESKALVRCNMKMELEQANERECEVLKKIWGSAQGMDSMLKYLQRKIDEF
Put plainly: Binding affinity to recombinant human N-terminal GST-tagged CDYL (1 to 60 residues) expressed in Escherichia coli […] by SPR analysis. An outline of the steps:
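GST-tagged chromodomain expressed in E. coli BL21 with 0.2 mM IPTG at 28 °C for 6 h. Purified on GSTrap, tag removed with PreScission protease. Amine-coupled to CM5 chip at pH 4.0–4.5 (5000–10000 RU). Compound run as a 1.5- or 2-fold series from 100 µM in PBSP with 5% DMSO, 25 °C, 30 µL/min, 60 s association and 60 s dissociation.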
For orientation: Surface plasmon resonance follows binding to a sensor surface in real time, without labels.

Assay [2] concerns the target T2, Testis-specific chromodomain protein Y 1 (Homo sapiens, UniProt Q9Y6F8).
T2 sequence (Q9Y6F8 whole entry): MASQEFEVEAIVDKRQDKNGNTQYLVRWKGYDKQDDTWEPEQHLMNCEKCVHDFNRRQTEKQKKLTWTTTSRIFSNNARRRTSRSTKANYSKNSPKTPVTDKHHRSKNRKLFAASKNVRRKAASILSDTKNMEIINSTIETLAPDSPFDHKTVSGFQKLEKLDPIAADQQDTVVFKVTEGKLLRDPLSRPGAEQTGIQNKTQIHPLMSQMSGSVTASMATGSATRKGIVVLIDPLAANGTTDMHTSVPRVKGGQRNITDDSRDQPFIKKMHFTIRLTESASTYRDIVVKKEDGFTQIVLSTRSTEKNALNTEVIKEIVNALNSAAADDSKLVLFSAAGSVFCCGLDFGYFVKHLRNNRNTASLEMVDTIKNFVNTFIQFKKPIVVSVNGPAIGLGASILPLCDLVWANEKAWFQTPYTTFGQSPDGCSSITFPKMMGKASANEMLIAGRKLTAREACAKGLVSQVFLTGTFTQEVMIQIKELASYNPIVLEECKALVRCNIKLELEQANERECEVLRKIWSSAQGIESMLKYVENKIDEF
Put plainly: Binding affinity to recombinant human N-terminal GST-tagged CDY1 (1 to 65 residues) expressed in Escherichia coli […] by SPR analysis. An outline of the steps:
(§1)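 Chromodomain expressed with N-terminal GST tag in E. coli BL21 (IPTG 0.2 mM at OD600 0.6–0.8, 28 C for 6 h), GSTrap purified, tag cleaved by PreScission protease, amine-coupled to CM5 chip at pH 4.0–4.5 (5000–10000 RU). […] Mean ± SD of at least two replicates, each in duplicate.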

In assay [3] the target is T3, Chromobox protein homolog 7 (Homo sapiens, UniProt O95931).
T3 sequence (O95931 whole entry): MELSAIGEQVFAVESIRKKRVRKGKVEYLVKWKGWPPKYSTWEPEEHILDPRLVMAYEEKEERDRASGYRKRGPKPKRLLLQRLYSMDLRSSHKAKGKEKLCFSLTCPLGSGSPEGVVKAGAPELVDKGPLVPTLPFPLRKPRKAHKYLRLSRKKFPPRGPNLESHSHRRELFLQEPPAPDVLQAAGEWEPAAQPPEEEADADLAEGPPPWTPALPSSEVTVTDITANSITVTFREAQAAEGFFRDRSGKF
The experiment in a line: Binding affinity to recombinant human N-terminal GST-tagged CBX7 (1 to 62 residues) expressed in Escherichia coli […] by SPR analysis. In a few lines: as §1

Broadly, the Kd is a measure of binding affinity in units of concentration. Consider `CC(C)N1C(=O)C(O)(CC(=O)c2ccco2)c2ccccc21` (configuration not stated), for which the dissociation constant Kd came out at 13.1 µM in assay [1], 61.6 µM in assay [2] and 41.1 µM in assay [3].
As to `CC(C)N1C(=O)[C@@](O)(CC(=O)c2cccc3ccccc23)c2ccccc21`, in assay [1], the Kd was 55.3 µM.
Consider `COc1cccc(NC(=O)Cn2c(=O)oc3ccccc32)c1`, for which the Kd is 7.3 µM in assay [1], 1 µM in assay [2] and 14.8 µM in assay [3].
Taken in the same sequence, the figures for `CCCN1C(=O)C(O)(CC(=O)c2ccc3c(c2)CCCC3)c2ccccc21` (configuration not stated) were 50.5 µM, 89.5 µM and 7.2 µM.
Take `COc1cccc(C(=O)Cn2cnc3ccccc32)c1`: the dissociation constant Kd in assay [1] is 10.1 µM; in assay [2], 4 µM.
Take `CN1C(=O)C(O)(CC(=O)c2cccc3ccccc23)c2ccccc21` (configuration not stated): the Kd is 128 µM in assay [1], 24.7 µM in assay [2] and 2.4 µM in assay [3].
Consider `CCCN1C(=O)C(O)(CC(=O)c2cccc3ccccc23)c2ccccc21` (configuration not stated), for which the Kd was 23 µM in assay [1], 21.1 µM in assay [2] and 20.4 µM in assay [3].
As to `COc1cccc(C(=O)CN2C(=O)COc3ccccc32)c1`, the results for the dissociation constant (Kd) in assay [1], in assay [2] and in assay [3] were 13 µM, 11.3 µM and 53 µM, respectively.
Regarding `CN(C)c1ccc(C(=O)Cn2c(=O)oc3ccccc32)cc1`, the dissociation constant Kd in assay [1] came to 11.9 µM; in assay [3], 36.5 µM.
On the same counts, the results for `CCN(CC)C1CCN(C(=O)Cn2c(=O)oc3ccccc32)CC1` are 5.8 µM and 46.6 µM.
With `CN1CCc2c(sc3c2C(=O)N[C@@H](/C=C\c2ccccc2)N3)C1`, the Kd in assay [1] stood at 55.6 µM.
In the case of `CCCCN1C(=O)C(O)(CC(=O)c2cccc(OC)c2)c2ccccc21` (configuration not stated), the results for the Kd in assay [1], in assay [2] and in assay [3] were 100 µM, 17.2 µM and 8.8 µM, respectively.
Taken in the same sequence, the figures for `O=C(CN1C(=O)COc2ccccc21)c1ccc2ccccc2c1` were 52.5 µM, 39.6 µM and 26.5 µM.
With `COc1ccc2oc(=O)n(CC(=O)c3c[nH]c4ccccc34)c2c1`, the results for the Kd in assay [1], in assay [2] and in assay [3] were 7.2 µM, 36.4 µM and 20.3 µM, respectively.
For the compound `O=C(Cn1c(=O)oc2ccc(F)cc21)c1c[nH]c2ccccc12`, the Kd in assay [1] was 5.1 µM; in assay [2] it was 23.7 µM; in assay [3], 9.8 µM.
Regarding `CN(C)C1CCN(C(=O)Cn2c(=O)oc3ccccc32)CC1`, the Kd turned out to be 9.5 µM in assay [1] and 33.6 µM in assay [2].
In the case of `COc1ccc2oc(=O)n(CC(=O)c3ccc(N(C)C)cc3)c2c1`, the Kd in assay [1] was 15.5 µM; in assay [2], 2.7 µM; in assay [3], 6.1 µM.
Regarding `O=C(Cn1c(=O)sc2cc([N+](=O)[O-])ccc21)c1c[nH]c2ccccc12`, the Kd in assay [1] is 71.7 µM; in assay [2], 14.4 µM; in assay [3], 8.8 µM.
Taken in the same sequence, the figures for `CN1C(=O)C(O)(CC(=O)c2ccc3ccccc3c2)c2ccccc21` (configuration not stated) were 19.4 µM, 28.9 µM and 5.1 µM.
On the same counts, the results for `O=C(Cn1c(=O)oc2ccc(Br)cc21)c1ccc2ccccc2c1` are 5.8 µM, 14.8 µM and 9.5 µM.
On the same counts, the results for `COc1ccc(C(=O)Cn2c(=O)oc3ccc(F)cc32)cc1OC` are 20.5 µM, 4.4 µM and 28.8 µM.
On to `N#Cc1ccc2oc(=O)n(CC(=O)c3c[nH]c4ccccc34)c2c1`, for which the figures for the equilibrium dissociation constant (Kd) in assay [1], in assay [2] and in assay [3] were 96.7 µM, 4.6 µM and 46.9 µM, respectively.
On the same counts, the results for `COc1ccc2oc(=O)n(CC(=O)c3ccc(OC)c(OC)c3)c2c1` are 5.5 µM, 11.3 µM and 3.9 µM.
In the case of `COCCCNC(=O)Cc1c(C)c2c(O)cc(C)cc2oc1=O`, the Kd in assay [1] turned out to be 26 µM.
For the compound `O=C(CN1C(=O)COc2ccccc21)c1c[nH]c2ccccc12`, the Kd amounted to 59.8 µM in assay [1], 109 µM in assay [2] and 37.1 µM in assay [3].
On the same counts, the results for `CN(C)c1ccc(C(=O)Cn2c(=O)oc3ccc(F)cc32)cc1` are 90.1 µM, 34.6 µM and 78.1 µM.
Taken in the same sequence, the figures for `O=C(Cn1c(=O)oc2ccccc21)N1CCC(N2CCOCC2)CC1` were 25.9 µM, 21 µM and 5.6 µM.
On the same counts, the results for `O=C(Cn1c(=O)oc2ccccc21)Nc1cccc2ccccc12` are 29 µM, 0.8 µM and above 200 µM.
As for `O=C(Cn1c(=O)oc2ccccc21)c1c[nH]c2ccccc12`, the Kd in assay [1] is 1.9 µM; in assay [2], 21 µM; in assay [3] it was 9.3 µM.
On the same counts, the results for `COc1ccc2oc(=O)n(CC(=O)c3ccc4ccccc4c3)c2c1` are 1.5 µM, 1.5 µM and 59.5 µM.
Regarding `COc1cccc(C(=O)Cn2c(=O)oc3ccc(F)cc32)c1`, the Kd in assay [1] amounted to 6.2 µM; in assay [3] it was 3.4 µM.
In the case of `O=C(Cn1c(=O)oc2ccccc21)Nc1ccc2ccccc2c1`, the equilibrium dissociation constant (Kd) in assay [1] was 18.9 µM; in assay [2], 20.4 µM; in assay [3], 19.6 µM.
As to `COc1ccc(C(=O)Cn2c(=O)oc3ccccc32)cc1OC`, the results for the Kd in assay [1], in assay [2] and in assay [3] were 14.6 µM, 23.8 µM and 48.5 µM, respectively.
With `O=C(Cn1c(=O)oc2cc(Br)ccc21)c1ccc2ccccc2c1`, the values for the dissociation constant Kd in assay [1], in assay [2] and in assay [3] were 29 µM, 1.7 µM and 29.7 µM, respectively.
Taken in the same sequence, the figures for `O=C(Cn1c(=O)oc2ccccc21)c1cccc2ccccc12` were 3 µM, 6.5 µM and 29.9 µM.
On the same counts, the results for `Nc1ccc2c(c1)sc(=O)n2CC(=O)c1c[nH]c2ccccc12` are 3.5 µM, 51.1 µM and 6.5 µM.
For `COc1cccc(C(=O)Cn2c(=O)oc3ccc(C#N)cc32)c1`, the Kd is 42.1 µM in assay [2] and 19.6 µM in assay [3].
As to `Nc1ccc2c(c1)sc(=O)n2CC(=O)c1ccc2ccccc2c1`, the dissociation constant (Kd) in assay [1] was 4.9 µM; in assay [3], above 200 µM.
Turning to `COc1ccccc1[C@@H]1NC(=O)c2c(sc3c2CCN(C)C3)N1`, the dissociation constant (Kd) in assay [1] came out at 53.2 µM.
With `CCCN1C(=O)C(O)(CC(=O)c2cc(Br)c(Br)o2)c2cc(Cl)ccc21` (configuration not stated), the Kd stood at 15.4 µM in assay [1] and 16 µM in assay [3].
For `C[C@@H](CN1CCCC1)OC(=O)c1ccc(Cl)cc1Cl`, the Kd in assay [1] was 271 µM.
With `O=C(Cn1c(=O)oc2ccc([N+](=O)[O-])cc21)N1CCC(N2CCCC2)CC1`, the Kd in assay [1] was determined as 16.8 µM; in assay [2], 55.8 µM.
On the same counts, the results for `O=C(Cn1c(=O)sc2cc([N+](=O)[O-])ccc21)c1ccc2ccccc2c1` are 26.8 µM and 123 µM.
On the same counts, the results for `N#Cc1ccc2oc(=O)n(CC(=O)c3ccc4ccccc4c3)c2c1` are 101 µM and 71.5 µM.
As for `CCN(CC)CCOC(=O)CCc1cccc2ccccc12`, the Kd in assay [1] came to 60.8 µM.
Still for that read-out and setting: next, `CCCC(=O)Nc1ccc(Cl)c(NC(=O)COc2ccccc2OC)c1`: 14.2 µM.
As to `C=CCN1C(=O)C(O)(CC(=O)c2ccc3ccccc3c2)c2ccccc21` (configuration not stated), the dissociation constant (Kd) came out at 31.7 µM in assay [1] and 24.5 µM in assay [2].
On the same counts, the results for `COc1cccc(C(=O)Cn2c(=O)oc3ccccc32)c1` are 4.9 µM and 5.8 µM.
